Tb MetRS inh – Trypanosoma brucei MetRS inhibition. purified T. brucei MetRS, ATP depletion, Kinase-Glo luminescence. inhibition, % at 11.9 µM. 360,000 compounds, 0.4% hits. AID 624268;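 active = inhibition above a per-plate cutoff of the control wells' mean inhibition plus 3 SD, cut at about 5.5% in these data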
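Dosing: 11.9 µM single point; system: parasite MetRS enzyme; technique: luminescence of leftover ATP; times: 15 min enzyme-compound preincubation, 2 h reaction, 10 min detection, 25 °C; replicates: each compound tested once; read-out basis: percent inhibition relative to median high and low control wells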
PvdQ acylase – P. aeruginosa PvdQ acylase inhibition | purified PvdQ acylase, fluorescence plate reader | inhibition, % at 10 µM | 340,000 compounds, 0.063% hits | AID 488965; in the data active = inhibition above about 30%, passing the limit was not always enough
CAL PDZ FP-1 – human CAL PDZ-peptide interaction inhibition | 330,000 compounds, 0.02% hits | purified CAL PDZ, TMR-peptide fluorescence polarization, 1 h | AID 504414 | inhibition, % at 20 µM | Q9HD26;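 active = highest replicate inhibition of at least 40%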
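Assay system – tagged CAL PDZ protein CerCALP, purified · Timing – 1 h at RT · Compound – single point, 20 µM · Measured by – fluorescence polarization from S- and P-plane intensities, G-factor corrected · Evaluation – inhibition from polarization loss · Probe or stimulus – TMR reporter peptide T*-PRC34 · Buffer or medium – pH 7.4 phosphate-saline buffer, reducing agent, detergent, IgG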
Dyrk1A ADPGlo – inhibitors of rat Dyrk1A kinase. ADP-Glo luminescence, NFATc1 peptide. inhibition, % at 12.5 µM. Q63470. 310,000 compounds, 0.43% hits. AID 504441; in the data active = inhibition above about 50%
CAL PDZ FP-2 – blocks peptide binding to the human CAL PDZ domain; 300,000 compounds, 0.92% hits; purified CAL PDZ, TMR-peptide fluorescence polarization, 1 h; Q9HD26; AID 602252; inhibition, % at 24.9 µM;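 active = mean inhibition of at least 30% with at least half of replicates also reaching 30%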
CDK5 inh – blocks human CDK5/p35 kinase activity; Q00535+Q15078; 330,000 compounds, 0.01% hits; Recombinant CDK5/p35, ADP-Glo luminescence, 60 min; inhibition, % at 10 µM;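 active = highest replicate inhibition of at least 50% and at least 75% of replicates reaching 50%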
Target sequence (Q00535 whole entry, looked up): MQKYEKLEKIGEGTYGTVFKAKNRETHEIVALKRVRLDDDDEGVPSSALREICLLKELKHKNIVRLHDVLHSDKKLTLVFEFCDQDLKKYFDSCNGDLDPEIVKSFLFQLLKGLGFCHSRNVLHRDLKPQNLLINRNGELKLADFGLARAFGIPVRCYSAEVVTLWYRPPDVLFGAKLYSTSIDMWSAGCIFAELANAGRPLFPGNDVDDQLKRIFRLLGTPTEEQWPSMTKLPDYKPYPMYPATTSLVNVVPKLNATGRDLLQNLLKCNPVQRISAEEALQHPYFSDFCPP
Target sequence (Q15078 whole entry, looked up): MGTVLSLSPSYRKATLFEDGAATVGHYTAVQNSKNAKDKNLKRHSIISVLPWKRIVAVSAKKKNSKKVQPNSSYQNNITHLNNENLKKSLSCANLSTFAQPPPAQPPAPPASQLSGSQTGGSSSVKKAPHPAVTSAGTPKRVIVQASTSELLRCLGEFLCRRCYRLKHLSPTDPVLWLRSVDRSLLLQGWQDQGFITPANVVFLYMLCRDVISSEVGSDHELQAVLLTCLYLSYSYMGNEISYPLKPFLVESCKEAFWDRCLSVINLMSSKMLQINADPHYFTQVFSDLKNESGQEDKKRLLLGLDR
A number is an active result; n = inactive; x = no result shown; + = active, no number. A selection: hits, their analogues and other compounds. The true share with any hit is near 1.4%.

SMILES	Tb MetRS inh	PvdQ acylase	CAL PDZ FP-1	Dyrk1A ADPGlo	CAL PDZ FP-2	CDK5 inh
Cn1c(=S)[nH]c2scc(-c3cccs3)c2c1=O	n	n	n	x	66	n
Cc1cccc(NC(=O)COC(=O)c2n[nH]c3ccccc23)c1C	n	n	n	n	n	n
COc1ccc(CNC(=O)C[C@@H]2C=C[C@@H](NS(=O)(=O)c3cccc(OC)c3)[C@@H](CO)O2)cc1	n	x	x	x	x	x
O=C1C(=Cc2ccccc2O)SC(=S)N1CCCN1CCOCC1	n	x	x	x	x	x
COc1ccc(NC(=O)CN2C(=O)NC3(CCCCCC3)C2=O)cc1Cl	n	n	n	n	n	n
CC1(Oc2ccccc2-c2ccno2)CCN(Cc2csc3ccccc23)C1 (stereo unspecified)	n	x	x	x	x	x
CCOC(=O)/C(C#N)=C/c1ccc(OC)c(OC)c1	n	n	n	n	n	n
S=C1NC(c2ccccc2)=CC(c2ccccc2)N1 (stereo unspecified)	n	n	n	n	n	n
COc1ccc2[nH]c(O)c(N=NC(=O)c3ccc(NS(=O)(=O)c4cccs4)cc3)c2c1	n	n	n	n	46	n
CCSc1nsc(NC(=O)Nc2cccc(F)c2)n1	n	n	n	n	70	n
CC(NS(=O)(=O)c1cccc(Cl)c1F)[C@H](O)c1ccccc1 (stereo partly specified)	n	x	x	x	x	x
O=C1c2ccccc2C(c2nnnn2Cc2ccccc2)N1C1CC1 (stereo unspecified)	n	x	x	x	x	x
COc1ccc(NC2CCCN(C(=O)c3csc(C(C)C)n3)C2)cc1 (stereo unspecified)	n	n	n	n	93	n
COc1cccc(-c2cc(C(=O)O)no2)c1	n	n	n	x	n	n
Cc1nn(-c2ccccc2)c2c1C(c1ccc(F)cc1F)C(C#N)=C(N)O2 (stereo unspecified)	n	n	n	n	30	n
COc1ccc(C2NCCc3c2[nH]c2ccccc32)cc1COc1ccc(F)cc1 (stereo unspecified)	n	38.6	n	n	n	n
CC(=O)Nc1cccc(-c2csc(N)n2)c1	n	n	n	n	n	n
O=C(COC(=O)C1=COCCO1)Nc1ccc(Br)cc1Br	n	n	n	n	43.0	n
CCOC(=O)/C(C#N)=C/c1ccc(SC)cc1	n	44.8	n	n	n	n
COc1ccc(CNc2ccc(-c3ccccc3OC)nn2)cc1	n	n	n	n	56	n
CSc1nc2c(c(=O)[nH]1)C(c1cccs1)C1=C(CCCC1=O)N2 (stereo unspecified)	n	n	n	n	32	x
COc1cc(/C=C2\SC(=S)N(NS(=O)(=O)c3ccc(C)cc3)C2=O)cc(OC)c1OC	n	n	n	n	n	n
CCOC(=O)c1c(NC(=O)COC(=O)c2ccc(Cl)nc2)sc(C)c1C	n	x	x	x	x	x
CCN(CC)Cc1cc(C(C)(C)C)cc(N2CCOCC2)c1O	n	n	n	n	n	n
CCOC(=O)C1=CCN(S(=O)(=O)c2ccc(C)cc2)C1c1ccc(Cl)c(Cl)c1 (stereo unspecified)	n	x	x	x	x	x
SMILES	Tb MetRS inh	PvdQ acylase	CAL PDZ FP-1	Dyrk1A ADPGlo	CAL PDZ FP-2	CDK5 inh
CCOc1ccccc1CNC(=O)CN1C(=O)CSc2ccc(S(=O)(=O)N3CCOCC3)cc21	n	n	n	n	+	n
CCOC(=O)c1ccc(N2Cc3ccccc3C2=NC(=O)c2cccc([N+](=O)[O-])c2)cc1	n	45	n	n	n	n
COc1ccc(C(=O)C[n+]2cccc(Br)c2)cc1	n	n	n	x	32	n
COc1ccc(Cn2cc(CN3CC(N4CCN(Cc5ccccc5F)CC4)CS3(=O)=O)nn2)cc1 (stereo unspecified)	n	x	x	x	x	x
COc1ccc(C(=O)c2sc(Nc3ccccc3)nc2N)cc1	n	n	n	n	n	n
Cn1c(=O)c(=O)n(C)c2cc([N+](=O)[O-])c([N+](=O)[O-])cc21	n	n	n	x	n	n
CC1Cc2ccccc2N1S(=O)(=O)c1cccc(C(=O)NC2CC2)c1 (stereo unspecified)	n	n	n	n	n	n
CCN(C(=O)c1ccc2c(SCC(=O)O)c3c(nc2c1)CCC3)c1cc(Cl)ccc1OC	n	n	n	n	101	n

Assay outcomes: PubChem BioAssay, several laboratories
